Experimental findings from ChEMBL document CHEMBL1208664, “Structure-activity relationship studies of acridones as potential antipsoriatic agents. 1. Synthesis and antiproliferative activity of simple N-unsubstituted 10H-acridin-9-ones against human keratinocyte growth” (Eur J Med Chem, 2010) are described below.

In assay [1] the test system is HaCaT. Nature of the assay: Antiproliferative activity against human HaCaT cells after 48 hrs by phase contrast microscopy. It counts as functional, cell-based. The procedure, abridged: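 HaCaT keratinocytes were treated for 48 h, then dispersed cells were counted under phase-contrast microscopy. Inhibition = (1 − test/control) × 100, with test mean N=3 against control N=6–8. Significance was by Student's t-test.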

The test system of assay [2] is Radical scavenging activity. Put plainly: Antioxidant activity assessed as DPPH free radical scavenging activity after 30 mins. Format: functional. The settings on record: in the assay text read “after 20 mins” for “after 30 mins”. The procedure, abridged:
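Test compound in EtOH was mixed with an equal volume of DPPH in EtOH. The mix was shaken 30 s, held in the dark at RT for 20 min, shaken again 30 s, and the drop in absorbance at 520 nm was read. Scavenging % = (1 − test/control absorbance) × 100, with test N=3 and control N=8. EC50 came from nonlinear regression. NDGA and α-tocopherol were positive controls.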
For orientation: Loss of DPPH colour is used to gauge radical scavenging.

Assay [3] concerns HaCaT. Put plainly: Antiproliferative activity against human HaCaT cells assessed as LDH release at 2 uM after 4 hrs by UV method. (In general: LDH leaks from cells whose membrane has failed.)

A value given as a limit tells only on which side of the number the result lay.

One may read the IC50 as the point on the concentration scale where inhibition reaches its midpoint. Take `O=c1c2ccccc2[nH]c2cc(O)ccc12`: the IC50 with HaCaT [1] is greater than 50 µM.

What is called EC50 is the concentration needed to bring the measured effect to its halfway point. As to `COc1ccc(C(N)=O)c2[nH]c3ccccc3c(=O)c12`, the IC50 in the assay with HaCaT [1] turned out to be 8.8 µM. Further, in assay [2], the EC50 was greater than 60 µM. In addition, the Activity in the assay with HaCaT [3] was 66.5 mU/ml.

For `COC(=O)c1ccc(O)c2c(=O)c3ccccc3[nH]c12`, in the assay with HaCaT [1], half-maximal inhibition (IC50) was put at 5.2 µM. Besides, in assay [2], the EC50 was greater than 60 µM. Besides, the Activity in the assay with HaCaT [3] came out at 58.8 mU/ml.

The compound `COC(=O)c1ccc(OC)c2c(=O)c3ccccc3[nH]c12` returned an IC50 in the assay with HaCaT [1] of 10.8 µM. In addition, the EC50 in assay [2] is greater than 60 µM. Besides, in the assay with HaCaT [3], the Activity stood at 63.7 mU/ml.

In the case of `O=C(O)c1ccc(O)c2c(=O)c3ccccc3[nH]c12`, in the assay on HaCaT [1], half-maximal inhibition (IC50) was put at 49.2 µM. Further, in assay [2], the EC50 is greater than 60 µM.

Consider `COc1ccc(C(=O)O)c2[nH]c3ccccc3c(=O)c12`, for which the IC50 in the assay on HaCaT [1] is greater than 50 µM. The EC50 in assay [2] is greater than 60 µM.

As to `O=c1c2ccccc2[nH]c2cc(OCc3ccccc3)cc(O)c12`, in the assay with HaCaT [1], half-maximal inhibition (IC50) was put at 47.8 µM.

`O=c1c2ccccc2[nH]c2cc(OCCc3ccccc3)cc(O)c12` had a half-inhibitory concentration (IC50) in the assay with HaCaT [1] of 21 µM.

`CC(=O)c1ccc2[nH]c3ccccc3c(=O)c2c1O` gave an IC50 with HaCaT [1] of 17.1 µM. Besides, the EC50 in assay [2] was greater than 60 µM.

As for `O=C(c1ccccc1)c1ccc2[nH]c3ccccc3c(=O)c2c1O`, half-maximal inhibition with HaCaT [1] (IC50) required 1.6 µM. For the same compound, the EC50 in assay [2] is greater than 60 µM. For the same compound, the Activity in the assay with HaCaT [3] is 88.9 mU/ml.

On to `CC(=O)Oc1cccc2[nH]c3ccccc3c(=O)c12`, for which it took 21.5 µM to reach half-maximal inhibition in the assay on HaCaT [1] (IC50).

Turning to `O=C(Oc1cccc2[nH]c3ccccc3c(=O)c12)c1ccccc1`, the 50% inhibitory concentration (IC50) with HaCaT [1] came to 12.4 µM. Moreover, the EC50 in assay [2] was greater than 60 µM.

Consider `O=c1c2c(O)cccc2[nH]c2cccc(O)c12`, for which, in the assay with HaCaT [1], the midpoint of inhibition, the IC50, lay at 39.5 µM. In addition, the EC50 in assay [2] is greater than 60 µM.

As to `COc1cccc2[nH]c3cccc(OC)c3c(=O)c12`, in the assay with HaCaT [1], the IC50 is greater than 50 µM.

`O=c1c2ccccc2[nH]c2c(O)cccc12` had an IC50 in the assay with HaCaT [1] greater than 50 µM. The EC50 in assay [2] was found to be 6.8 µM.

For the compound `COc1ccc2c(=O)c3ccccc3[nH]c2c1`, in the assay with HaCaT [1], the IC50 is greater than 50 µM.

For the compound `COc1cccc2c(=O)c3ccccc3[nH]c12`, the IC50 in the assay on HaCaT [1] was greater than 50 µM. For the same compound, the EC50 in assay [2] is greater than 60 µM.

The compound `O=c1c2ccccc2[nH]c2c(O)ccc(O)c12` yielded an IC50 with HaCaT [1] of 10 µM. The half-maximal effective concentration (EC50) in assay [2] was found to be 8.8 µM. Further, the Activity with HaCaT [3] is listed as 61.2 mU/ml.

In the assay with HaCaT [1], `COc1ccc(OC)c2c(=O)c3ccccc3[nH]c12` displayed an IC50 greater than 50 µM. In assay [2], the EC50 is greater than 60 µM.

In the assay on HaCaT [1], `COc1ccc(O)c2c(=O)c3ccccc3[nH]c12` yielded an IC50 of 17.5 µM. Besides, in assay [2], the EC50 is greater than 60 µM.

`O=c1c2ccc(O)cc2[nH]c2cccc(O)c12`: the half-inhibitory concentration (IC50) with HaCaT [1] was 4.5 µM. Moreover, in assay [2], the EC50 was greater than 60 µM. For the same compound, the Activity in the assay on HaCaT [3] is on record as 77.7 mU/ml.

For `COc1ccc2c(=O)c3c(OC)cccc3[nH]c2c1`, in the assay on HaCaT [1], the half-inhibitory concentration (IC50) was greater than 50 µM.

In the assay on HaCaT [1], `O=c1c2cc(O)ccc2[nH]c2cccc(O)c12` came in with a concentration for half-maximal inhibition (IC50) of 48.8 µM. Further, in assay [2], the EC50 turned out to be 3.9 µM.

The compound `COc1ccc2[nH]c3cccc(OC)c3c(=O)c2c1` yielded a concentration for half-maximal inhibition (IC50) with HaCaT [1] greater than 50 µM.

Compound `O=c1c2cccc(O)c2[nH]c2cc(O)cc(O)c12` yielded an IC50 in the assay with HaCaT [1] of 8.4 µM. For the same compound, the EC50 in assay [2] worked out at 15 µM. The Activity with HaCaT [3] is on record as 69.9 mU/ml.

With `O=c1c2c(O)cccc2[nH]c2cc(O)cc(O)c12`, in the assay on HaCaT [1], the IC50 is 2 µM. In addition, the EC50 in assay [2] was greater than 60 µM. The Activity with HaCaT [3] amounted to 69.3 mU/ml.

Consider `COc1cc(OC)c2c(=O)c3c(OC)cccc3[nH]c2c1`, for which the midpoint of inhibition in the assay on HaCaT [1], the IC50, lay at 45.3 µM.

Regarding `COc1cccc2[nH]c3cc(O)cc(O)c3c(=O)c12`, the midpoint of inhibition in the assay with HaCaT [1], the IC50, lay at 28.3 µM.

With `COc1ccc(O)c2c(=O)c3c(O)cccc3[nH]c12`, the IC50 in the assay on HaCaT [1] was greater than 50 µM. Also, in assay [2], the 50% effective concentration (EC50) is greater than 60 µM.

Consider `COc1ccc(OC)c2c(=O)c3c(OC)cccc3[nH]c12`, for which the IC50 in the assay with HaCaT [1] is greater than 50 µM. Besides, the EC50 in assay [2] is greater than 60 µM.

For `Cc1cc(O)c2c(=O)c3ccccc3[nH]c2c1`, the IC50 with HaCaT [1] was greater than 50 µM.

`Cc1cc(O)cc2[nH]c3ccccc3c(=O)c12` registered an IC50 with HaCaT [1] of 27.3 µM.

In the assay with HaCaT [1], `Cc1ccc2c(=O)c3c(O)cc(O)cc3[nH]c2c1` gave a half-inhibitory concentration (IC50) greater than 50 µM.

As to `Cc1ccc(O)c2c(=O)c3ccccc3[nH]c12`, in the assay on HaCaT [1], the IC50 was 25.7 µM. Besides, the EC50 in assay [2] was greater than 60 µM.

For `COc1ccc(C)c2[nH]c3ccccc3c(=O)c12`, the IC50 in the assay with HaCaT [1] was found to be 46.7 µM. The EC50 in assay [2] is greater than 60 µM.

In the assay on HaCaT [1], `O=c1c2ccccc2[nH]c2c(Cl)ccc(O)c12` displayed an IC50 of 26.3 µM. Besides, the EC50 in assay [2] was greater than 60 µM.

`COc1ccc(Cl)c2[nH]c3ccccc3c(=O)c12` had an IC50 in the assay on HaCaT [1] of 43.8 µM. In addition, the EC50 in assay [2] was greater than 60 µM.

Turning to `O=c1c2ccccc2[nH]c2c([N+](=O)[O-])ccc(O)c12`, in the assay with HaCaT [1], the midpoint of inhibition, the IC50, lay at 47.3 µM. Also, the EC50 in assay [2] is greater than 60 µM.

`COc1ccc([N+](=O)[O-])c2[nH]c3ccccc3c(=O)c12` displayed a half-inhibitory concentration (IC50) in the assay on HaCaT [1] greater than 50 µM. The EC50 in assay [2] is greater than 60 µM.

Take `Nc1ccc(O)c2c(=O)c3ccccc3[nH]c12`: in the assay on HaCaT [1], the IC50 is greater than 50 µM. For the same compound, in assay [2], the EC50 turned out to be 7.6 µM.

`COc1ccc(N)c2[nH]c3ccccc3c(=O)c12`: the IC50 with HaCaT [1] was greater than 50 µM. In assay [2], the EC50 was 7.7 µM.

Turning to `N#Cc1ccc(O)c2c(=O)c3ccccc3[nH]c12`, the IC50 in the assay with HaCaT [1] is 27.9 µM. Also, the EC50 in assay [2] is greater than 60 µM.

In turn, `COc1ccc(C#N)c2[nH]c3ccccc3c(=O)c12` had an IC50 with HaCaT [1] greater than 50 µM. Further, in assay [2], the EC50 was greater than 60 µM.

As to `NC(=O)c1ccc(O)c2c(=O)c3ccccc3[nH]c12`, half-maximal inhibition in the assay with HaCaT [1] (IC50) required 4.7 µM. Besides, in assay [2], the EC50 is greater than 60 µM. The Activity in the assay with HaCaT [3] was 68.1 mU/ml.

Turning to `Cc1cccc2c(O)c3c(O)cc(O)cc3nc12`, the IC50 in the assay with HaCaT [1] is greater than 50 µM.

With `COc1cc(O)c2c(O)c3cccc(OC)c3nc2c1`, the midpoint of inhibition in the assay on HaCaT [1], the IC50, lay at 34.3 µM.

In turn, `O=c1c2ccccc2[nH]c2ccc(O)cc12` registered a 50% inhibitory concentration (IC50) in the assay on HaCaT [1] greater than 50 µM. The EC50 in assay [2] was determined as 2.7 µM.

For `COc1cc(O)c2c(=O)c3ccccc3[nH]c2c1`, in the assay on HaCaT [1], it took 46.3 µM to reach half-maximal inhibition (IC50).

With `COc1cccc2[nH]c3ccccc3c(=O)c12`, the IC50 in the assay with HaCaT [1] was greater than 50 µM. Also, the concentration giving a half-maximal response (EC50) in assay [2] is greater than 60 µM.

In the assay on HaCaT [1], `COc1cc(OC)c2c(=O)c3ccccc3[nH]c2c1` yielded an IC50 greater than 50 µM.

The compound `O=c1c2ccccc2[nH]c2cc(O)cc(O)c12` displayed an IC50 in the assay with HaCaT [1] of 19.8 µM. Besides, the EC50 in assay [2] was greater than 60 µM.

For `COc1ccc2[nH]c3ccccc3c(=O)c2c1`, the 50% inhibitory concentration (IC50) with HaCaT [1] was greater than 50 µM.

Take `O=c1c2ccccc2[nH]c2cccc(O)c12`: in the assay with HaCaT [1], the IC50 is greater than 50 µM. In addition, in assay [2], the EC50 is greater than 60 µM.

Regarding `Cc1cccc2nc3cc(O)cc(O)c3c(O)c12`, the 50% inhibitory concentration (IC50) in the assay with HaCaT [1] amounted to 0.8 µM. The EC50 in assay [2] was greater than 60 µM. In addition, in the assay on HaCaT [3], the Activity is recorded as 71.5 mU/ml.

In the assay on HaCaT [1], `COc1cccc2c(O)c3c(O)cc(O)cc3nc12` registered an IC50 of 21.3 µM.

For the compound `Cc1c(C)c2c(c(C)c1O)CC[C@@](C)(CCC[C@H](C)CCC[C@H](C)CCCC(C)C)O2` [ALPHA-TOCOPHEROL], in assay [2], the concentration for half-maximal inhibition (IC50) is 8.2 µM.

On to `O=C1c2c(O)cccc2Cc2cccc(O)c21` [ANTHRALIN], for which the EC50 in assay [2] worked out at 16.7 µM. The Activity with HaCaT [3] was found to be 122.8 mU/ml.

On to `CC(Cc1ccc(O)c(O)c1)C(C)Cc1ccc(O)c(O)c1` (stereo not given) [NORDIHYDROGUAIARETIC ACID], for which, in assay [2], the half-maximal inhibitory concentration (IC50) worked out at 4.2 µM.
